Test results from ChEMBL document CHEMBL4834403, “Design and Synthesis of Novel Epigenetic Inhibitors Targeting Histone Deacetylases, DNA Methyltransferase 1, and Lysine Methyltransferase G9a with In Vivo Efficacy in Multiple Myeloma” (J Med Chem, 2021).
Activity calls are given as the source filed them. No cut-off for these calls is given here.

What was measured:
NCI-H929 = experiment: Antiproliferative activity against human NCI-H929 cells assessed as inhibition of cell proliferation measured up to 72 hrs by CellTiter96 Aqueous one reagent based assay; format: functional; conditions: NCI-H929, 72 h, time hrs <=72
[1] = Antiproliferative activity against human KMS-28BM cells assessed as inhibition of cell proliferation measured up to 72 hrs by CellTiter96 Aqueous one reagent based assay; format: functional; conditions: time hrs <=72
JJN-3 = experiment: Antiproliferative activity against human JJN-3 cells assessed as inhibition of cell proliferation measured up to 72 hrs by CellTiter96 Aqueous one reagent based assay; format: functional; conditions: JJN-3, 72 h, time hrs <=72
Histone deacetylase 1 = Histone deacetylase 1 (Homo sapiens, UniProt Q13547); experiment: Inhibition of full length human C-terminal His-tagged/C-terminal Flag-tagged HDAC1 using fluorogenic acetylated peptide as substrate incubated for 30 mins by fluorescence plate reader assay
[2] = target: Histone deacetylase 3/Nuclear receptor corepressor 2 (HDAC3/NCoR2) (Homo sapiens, UniProt O15379); experiment: Inhibition of full length human C-terminal His-tagged HDAC3/human N-terminal GST-agged NCOR2 using fluorogenic acetylated peptide as substrate incubated for 30 mins by fluorescence plate reader assay; format: protein-complex assay
[3] = target: T1, Histone-lysine N-methyltransferase EHMT2 (Homo sapiens, UniProt Q96KQ7); experiment: Inhibition of human G9a enzyme using histone monomethyl-H3K9 peptide as substrate incubated for 1 hr in presence of SAM by TR-FRET assay
T1 sequence (Q96KQ7 whole entry): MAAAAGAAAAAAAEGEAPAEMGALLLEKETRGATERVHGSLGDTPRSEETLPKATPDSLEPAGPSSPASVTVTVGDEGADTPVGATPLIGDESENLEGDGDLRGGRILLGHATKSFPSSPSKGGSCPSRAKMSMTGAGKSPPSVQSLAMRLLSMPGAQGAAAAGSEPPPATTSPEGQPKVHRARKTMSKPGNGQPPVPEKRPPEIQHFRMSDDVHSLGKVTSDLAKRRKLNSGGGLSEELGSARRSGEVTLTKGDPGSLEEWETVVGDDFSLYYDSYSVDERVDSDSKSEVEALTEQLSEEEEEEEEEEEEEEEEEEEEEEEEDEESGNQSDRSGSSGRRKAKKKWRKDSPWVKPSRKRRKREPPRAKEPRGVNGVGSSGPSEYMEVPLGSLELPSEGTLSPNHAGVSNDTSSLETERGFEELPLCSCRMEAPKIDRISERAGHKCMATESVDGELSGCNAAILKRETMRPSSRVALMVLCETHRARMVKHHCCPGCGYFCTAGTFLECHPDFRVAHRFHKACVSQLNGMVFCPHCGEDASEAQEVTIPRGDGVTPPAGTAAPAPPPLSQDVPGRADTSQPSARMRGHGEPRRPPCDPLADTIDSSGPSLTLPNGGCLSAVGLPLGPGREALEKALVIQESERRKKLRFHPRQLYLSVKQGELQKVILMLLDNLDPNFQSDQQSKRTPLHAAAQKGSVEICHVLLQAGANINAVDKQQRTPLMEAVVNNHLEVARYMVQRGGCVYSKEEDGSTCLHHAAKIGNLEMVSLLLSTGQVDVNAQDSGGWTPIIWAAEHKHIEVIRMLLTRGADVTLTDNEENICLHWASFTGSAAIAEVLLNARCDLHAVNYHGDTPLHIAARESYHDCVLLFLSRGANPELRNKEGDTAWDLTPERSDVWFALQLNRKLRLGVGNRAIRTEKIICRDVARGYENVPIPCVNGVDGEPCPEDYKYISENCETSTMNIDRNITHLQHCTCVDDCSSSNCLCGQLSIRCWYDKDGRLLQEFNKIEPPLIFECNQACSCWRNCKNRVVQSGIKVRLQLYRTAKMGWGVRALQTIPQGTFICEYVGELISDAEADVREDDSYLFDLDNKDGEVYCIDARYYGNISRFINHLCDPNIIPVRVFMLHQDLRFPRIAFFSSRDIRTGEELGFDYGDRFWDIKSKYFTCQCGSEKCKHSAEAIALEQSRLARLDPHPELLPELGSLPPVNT

MM1.S [4] = experiment: Antiproliferative activity against human MM1.S cells assessed as inhibition of cell proliferation measured up to 72 hrs by CellTiter96 Aqueous one reagent based assay; format: functional
THLE-2 = experiment: Cytotoxicity against human THLE-2 cells assessed as decrease in cell viability measured after 72 hrs by Vialight-plus cell proliferation assay; format: cell-based; conditions: thle-2, 72 h
Summary of the method: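 Human THLE-2 cells exposed to compound for 72 h. Cytotoxicity reported as LC50 and pLC50, averaged from at least two independent experiments on different days.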

[5] = target: T2, Histone-lysine N-methyltransferase EHMT2 (Homo sapiens) (UniProt Q96KQ7); experiment: Inhibition of G9A in human MM1.S cells assessed as decrease in H3K9Me2 levels > 1 uM after 48 hrs by Western blot analysis; format: cell-based; conditions: dose microM >1, time 48.0 hrs
T2 sequence (whole entry): T1 sequence (Q96KQ7 whole entry)
Summary of the method: (§1)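 MM1.S cells exposed 48 h across a concentration range. Global H3K9Ac and H3K9me2 read by Western blot; run in duplicate.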

[6] = target: T2, Histone-lysine N-methyltransferase EHMT2 (Homo sapiens); experiment: Inhibition of G9A in human MM1.S cells assessed as decrease in H3K9Me2 levels up to 1000 nM after 48 hrs by Western blot analysis; format: cell-based; conditions: dose nM <=1000, time 48.0 hrs; summary of the method: as §1
MM1.S [7] = experiment: Induction of DNA hypomethylation in human MM1.S cells assessed as CPG hypomethylation at position 4 at 10 nM measured after 5 days relative to control; format: cell-based; conditions: time 5.0 day
Summary of the method: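 MM1.S cells dosed every day for 5 days at 2 μM or 10 nM. DNA methylation at CpGs of the POU4F2 promoter read by pyrosequencing; run in duplicate.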

CYP2C19 = CYP2C19 (Homo sapiens, UniProt P33261); experiment: Inhibition of CYP2C19 in human liver microsomes at 10 uM incubated for 10 mins in presence of NADPH by LC-MS/MS analysis relative to control; format: ADME
[8] = Stability of the compound in human pooled hepatocytes assessed as parent compound remaining incubated for 60 mins; format: ADME, cell-based, Hepatocyte; conditions: read-out: Stabilty
[9] = Intrinsic clearance in human pooled hepatocytes; format: ADME, cell-based, Hepatocyte; conditions: read-out: CLH
[10] = Half life in BALB/c RAG2-/- gammaC-/- mouse at 10 mg/kg, ip measured up to 24 hrs by UPLC-triple quadrupole MS analysis; format: ADME, organism-based; conditions: in vivo
[11] = Apparent oral clearance in BALB/c RAG2-/- gammaC-/- mouse at 10 mg/kg, ip measured up to 24 hrs by UPLC-triple quadrupole MS analysis; format: ADME, organism-based; conditions: in vivo
[12] = AUC (0 to 24 hrs) in BALB/c RAG2-/- gammaC-/- mouse at 10 mg/kg, ip using 80% saline 10% Tween20 and 10% DMSO formulation measured up to 24 hrs by UPLC-triple quadrupole MS analysis; format: ADME, organism-based; set-up: route intraperitoneal, dose 10 mg/kg, time <=24; conditions: in vivo
[13] = Half life in BALB/c RAG2-/- gammaC-/- mouse at 10 mg/kg, ip using 80% saline 10% Tween20 and 10% DMSO formulation measured up to 24 hrs by UPLC-triple quadrupole MS analysis; format: ADME, organism-based; conditions: in vivo
[14] = time hrs <=72, read-out: pGI50 (converted)

Histone deacetylase 3/Nuclear receptor corepressor 2 (HDAC3/NCoR2), sequence (O15379 whole entry): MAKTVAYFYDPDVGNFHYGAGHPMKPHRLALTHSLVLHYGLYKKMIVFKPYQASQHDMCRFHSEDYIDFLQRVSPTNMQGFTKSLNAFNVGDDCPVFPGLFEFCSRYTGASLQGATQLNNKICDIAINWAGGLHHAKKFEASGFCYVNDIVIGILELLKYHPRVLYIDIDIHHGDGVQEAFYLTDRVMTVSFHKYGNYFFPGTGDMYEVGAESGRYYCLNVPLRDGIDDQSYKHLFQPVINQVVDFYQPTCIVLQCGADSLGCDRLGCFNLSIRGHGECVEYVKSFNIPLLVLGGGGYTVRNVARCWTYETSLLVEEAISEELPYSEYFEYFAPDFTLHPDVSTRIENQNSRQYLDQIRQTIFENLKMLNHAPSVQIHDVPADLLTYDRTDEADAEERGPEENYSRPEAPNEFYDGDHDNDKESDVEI
Histone deacetylase 3/Nuclear receptor corepressor 2 (HDAC3/NCoR2), sequence (Q9Y618 whole entry, further chain): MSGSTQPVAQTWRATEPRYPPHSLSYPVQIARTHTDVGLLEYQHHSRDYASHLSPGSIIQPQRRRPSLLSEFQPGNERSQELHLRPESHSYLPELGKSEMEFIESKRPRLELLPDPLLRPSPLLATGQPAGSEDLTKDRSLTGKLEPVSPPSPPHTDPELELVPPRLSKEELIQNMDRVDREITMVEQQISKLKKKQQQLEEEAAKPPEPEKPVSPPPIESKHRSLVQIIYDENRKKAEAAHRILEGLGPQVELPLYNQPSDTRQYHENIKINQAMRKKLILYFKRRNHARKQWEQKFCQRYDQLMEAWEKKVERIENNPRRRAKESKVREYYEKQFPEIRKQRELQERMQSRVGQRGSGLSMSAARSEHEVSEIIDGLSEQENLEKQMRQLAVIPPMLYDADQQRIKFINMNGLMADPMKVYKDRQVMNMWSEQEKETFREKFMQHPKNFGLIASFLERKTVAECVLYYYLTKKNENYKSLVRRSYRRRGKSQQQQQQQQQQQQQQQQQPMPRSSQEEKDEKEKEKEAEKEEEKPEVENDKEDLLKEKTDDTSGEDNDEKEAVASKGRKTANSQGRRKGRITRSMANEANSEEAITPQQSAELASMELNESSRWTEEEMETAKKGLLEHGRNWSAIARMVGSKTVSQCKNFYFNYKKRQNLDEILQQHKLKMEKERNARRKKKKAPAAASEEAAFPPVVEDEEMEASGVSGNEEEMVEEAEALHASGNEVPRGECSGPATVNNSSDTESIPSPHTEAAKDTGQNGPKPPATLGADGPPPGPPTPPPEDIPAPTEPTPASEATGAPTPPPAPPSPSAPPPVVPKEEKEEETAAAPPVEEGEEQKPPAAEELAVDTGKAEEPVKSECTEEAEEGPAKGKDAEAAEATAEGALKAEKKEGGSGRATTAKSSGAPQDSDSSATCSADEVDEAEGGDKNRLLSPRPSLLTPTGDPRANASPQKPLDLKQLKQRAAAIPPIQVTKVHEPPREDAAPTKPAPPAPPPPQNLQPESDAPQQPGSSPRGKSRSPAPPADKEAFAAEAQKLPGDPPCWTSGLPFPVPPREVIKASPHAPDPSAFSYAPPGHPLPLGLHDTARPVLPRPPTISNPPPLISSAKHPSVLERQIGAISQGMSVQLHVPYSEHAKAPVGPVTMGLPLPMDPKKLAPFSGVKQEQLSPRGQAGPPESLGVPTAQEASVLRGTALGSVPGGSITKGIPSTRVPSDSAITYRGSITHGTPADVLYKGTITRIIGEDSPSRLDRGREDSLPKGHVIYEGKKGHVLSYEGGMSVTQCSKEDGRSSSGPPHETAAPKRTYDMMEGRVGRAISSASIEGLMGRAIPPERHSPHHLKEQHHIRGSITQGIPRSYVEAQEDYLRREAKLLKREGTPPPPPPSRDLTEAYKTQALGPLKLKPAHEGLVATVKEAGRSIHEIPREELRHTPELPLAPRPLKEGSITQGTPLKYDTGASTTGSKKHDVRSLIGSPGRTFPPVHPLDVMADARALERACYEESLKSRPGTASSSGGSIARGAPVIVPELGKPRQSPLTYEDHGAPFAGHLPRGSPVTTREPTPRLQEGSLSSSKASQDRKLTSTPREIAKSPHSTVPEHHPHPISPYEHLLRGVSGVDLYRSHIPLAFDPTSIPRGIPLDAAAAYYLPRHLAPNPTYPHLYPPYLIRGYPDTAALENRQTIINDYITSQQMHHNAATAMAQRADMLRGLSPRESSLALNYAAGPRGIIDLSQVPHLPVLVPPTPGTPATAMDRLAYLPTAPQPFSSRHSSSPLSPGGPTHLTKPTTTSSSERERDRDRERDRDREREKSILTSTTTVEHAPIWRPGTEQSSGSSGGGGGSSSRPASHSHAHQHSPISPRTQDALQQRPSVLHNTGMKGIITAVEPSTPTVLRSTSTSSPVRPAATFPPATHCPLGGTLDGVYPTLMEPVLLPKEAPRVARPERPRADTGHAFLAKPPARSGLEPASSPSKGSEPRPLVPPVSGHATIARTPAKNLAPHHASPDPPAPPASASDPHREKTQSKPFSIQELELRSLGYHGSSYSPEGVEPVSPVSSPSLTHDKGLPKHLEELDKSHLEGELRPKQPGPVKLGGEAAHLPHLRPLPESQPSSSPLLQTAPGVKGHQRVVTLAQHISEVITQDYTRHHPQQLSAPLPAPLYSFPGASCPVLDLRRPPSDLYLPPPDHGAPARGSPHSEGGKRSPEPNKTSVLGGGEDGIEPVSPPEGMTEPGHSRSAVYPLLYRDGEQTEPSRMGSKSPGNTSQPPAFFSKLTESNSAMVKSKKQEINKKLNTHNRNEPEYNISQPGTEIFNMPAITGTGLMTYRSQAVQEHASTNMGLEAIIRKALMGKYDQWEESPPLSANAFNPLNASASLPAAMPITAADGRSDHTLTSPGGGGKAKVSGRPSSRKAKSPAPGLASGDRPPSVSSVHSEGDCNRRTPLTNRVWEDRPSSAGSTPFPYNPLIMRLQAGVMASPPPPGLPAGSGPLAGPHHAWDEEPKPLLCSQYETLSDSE
Histone deacetylase 1, sequence (Q13547 whole entry): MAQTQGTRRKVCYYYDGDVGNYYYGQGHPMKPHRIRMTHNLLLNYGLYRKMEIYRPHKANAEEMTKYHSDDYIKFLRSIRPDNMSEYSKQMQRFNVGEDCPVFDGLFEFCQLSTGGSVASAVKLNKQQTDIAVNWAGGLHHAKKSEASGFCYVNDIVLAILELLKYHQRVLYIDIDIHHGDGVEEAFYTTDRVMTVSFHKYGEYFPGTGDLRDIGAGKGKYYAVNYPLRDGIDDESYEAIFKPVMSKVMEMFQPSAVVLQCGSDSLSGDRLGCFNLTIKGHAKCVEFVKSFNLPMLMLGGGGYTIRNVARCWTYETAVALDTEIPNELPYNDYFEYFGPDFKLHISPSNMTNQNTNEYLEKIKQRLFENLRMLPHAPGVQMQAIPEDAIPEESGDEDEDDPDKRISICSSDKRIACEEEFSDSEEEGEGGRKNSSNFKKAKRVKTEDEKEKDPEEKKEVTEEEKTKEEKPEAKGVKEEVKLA
CYP2C19, sequence (P33261 whole entry): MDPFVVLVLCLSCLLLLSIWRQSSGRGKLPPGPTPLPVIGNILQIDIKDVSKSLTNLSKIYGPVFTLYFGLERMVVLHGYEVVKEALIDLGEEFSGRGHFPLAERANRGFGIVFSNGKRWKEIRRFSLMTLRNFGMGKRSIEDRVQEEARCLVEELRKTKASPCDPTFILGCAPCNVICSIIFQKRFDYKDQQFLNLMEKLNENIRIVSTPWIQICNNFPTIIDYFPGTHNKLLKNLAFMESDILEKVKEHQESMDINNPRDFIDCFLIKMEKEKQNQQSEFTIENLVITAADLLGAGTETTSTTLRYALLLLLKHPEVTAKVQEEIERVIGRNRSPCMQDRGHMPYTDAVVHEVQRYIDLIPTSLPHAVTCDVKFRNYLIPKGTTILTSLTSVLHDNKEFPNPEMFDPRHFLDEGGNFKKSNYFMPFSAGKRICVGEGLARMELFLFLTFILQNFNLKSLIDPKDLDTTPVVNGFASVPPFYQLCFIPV

Compound | GI50 (NCI-H929) [nM] | GI50 [1] [nM] | GI50 (JJN-3) [nM] | IC50 (Histone deacetylase 1) [nM] | IC50 [2] [nM] | IC50 [3] [nM] | GI50 (MM1.S [4]; time hrs <=72, read-out: GI50) [nM] | GI50 (MM1.S [4]; [14]) [nM] | LC50 (THLE-2) [nM] | pLC50 (THLE-2) | inhibition [5] | inhibition [6] | Activity (MM1.S [7]) [%] | inhibition at 10 min, 10 µM (CYP2C19) [%] | remaining at 1 h [8] [%] | CLint scaled [9] [mL/min/kg] | half-life [10] [h] | CL/F [11] [mL/min] | AUC(0-t) [12] [µM·h] | half-life [13] [h]
COc1cc2c(NCC3CCN(c4ncc(C(=O)NO)cn4)CC3)cc(-c3ccc(C)o3)nc2cc1OCCCN1CCCC1 | 981 | 1300 | 6040 | 3 | 5 | 269 | 2080 | 2090 | 10900 | 4.96 | Active | – | – | – | – | – | – | – | – | –
COc1cc2nc(-c3ccc(C)o3)cc(NCC3CCN(c4ncc(C(=O)NO)cn4)CC3)c2cc1OC | 103 | 547 | 482 | 7 | 18 | > 10000 | 32 | 31.6 | 794 | 6.1 | – | inactive | 10 | 5.6 | 50.8 | 54.2 | 3.8 | 13.3 | 0.916 | 8.46
